Tests used:
[1] = molecular target: D(4) dopamine receptor (Homo sapiens, UniProt P21917); assay: Agonist activity at recombinant human D4 receptor expressed in CHOK1 cells assessed as induction of beta arrestin2 recruitment measured after 30 mins by coelenterazine-based beta-galactosidase reporter gene assay; type: cell-based
[2] = molecular target: 5-hydroxytryptamine receptor 2C (Homo sapiens, UniProt P28335); assay: Displacement of [3H]-mesulergine from recombinant human 5HT2C receptor transiently expressed in HEKT cell membranes measured after 90 mins by microbeta scintillation counting method
Chain of 5-hydroxytryptamine receptor 2C (P28335 whole entry): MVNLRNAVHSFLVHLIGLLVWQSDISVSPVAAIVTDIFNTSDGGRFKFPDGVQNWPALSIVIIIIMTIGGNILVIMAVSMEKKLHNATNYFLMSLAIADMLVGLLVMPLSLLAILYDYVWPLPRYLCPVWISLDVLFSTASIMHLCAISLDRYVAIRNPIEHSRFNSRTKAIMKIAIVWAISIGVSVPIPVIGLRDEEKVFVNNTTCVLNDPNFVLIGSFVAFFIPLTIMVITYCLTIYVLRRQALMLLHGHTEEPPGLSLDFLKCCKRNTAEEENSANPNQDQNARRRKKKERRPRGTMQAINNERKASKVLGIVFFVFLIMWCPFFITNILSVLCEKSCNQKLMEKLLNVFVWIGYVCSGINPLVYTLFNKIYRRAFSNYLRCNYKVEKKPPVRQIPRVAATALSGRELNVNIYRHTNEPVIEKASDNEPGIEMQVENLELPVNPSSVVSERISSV

[3] = molecular target: Alpha-2B adrenergic receptor (Homo sapiens, UniProt P18089); assay: Displacement of [3H]-rauwolscine from recombinant human alpha2B adrenergic receptor transiently expressed in HEKT cells measured after 90 mins by microbeta scintillation counting method; type: cell-based
Chain of Alpha-2B adrenergic receptor (P18089 whole entry): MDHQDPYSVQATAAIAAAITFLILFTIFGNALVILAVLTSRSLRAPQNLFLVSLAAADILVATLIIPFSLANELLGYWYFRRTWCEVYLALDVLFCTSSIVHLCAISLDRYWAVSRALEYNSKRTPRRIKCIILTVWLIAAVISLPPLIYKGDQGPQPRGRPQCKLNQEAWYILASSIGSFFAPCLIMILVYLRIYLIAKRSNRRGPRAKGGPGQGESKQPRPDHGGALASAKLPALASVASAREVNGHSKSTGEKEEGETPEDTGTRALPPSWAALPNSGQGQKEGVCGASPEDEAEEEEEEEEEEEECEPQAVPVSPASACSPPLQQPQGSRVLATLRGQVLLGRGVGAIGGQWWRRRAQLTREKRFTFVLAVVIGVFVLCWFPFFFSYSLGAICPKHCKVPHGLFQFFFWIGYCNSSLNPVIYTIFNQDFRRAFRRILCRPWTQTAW

[4] = molecular target: T1, Neuronal acetylcholine receptor; alpha3/beta4 (Homo sapiens, UniProt P30926+P32297); assay: Displacement of [3H]-epibatidine from recombinant human alpha3beta4 nACHR stably expressed in HEK cells at 10 uM measured after 90 mins by microbeta scintillation counting method relative to control; type: cell-based
Procedure, shortened: (§1)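 Primary screen at 10 μM compound, expressed as % receptor inhibition, from at least three experiments.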

[5] = molecular target: T2, Sodium-dependent serotonin transporter (Homo sapiens, UniProt P31645); assay: Displacement of [3H]-citalopram from recombinant human SERT stably expressed in HEK cells at 10 uM measured after 90 mins by microbeta scintillation counting method relative to control; type: cell-based; procedure, shortened: as §1
Target sequence in this assay (P31645 whole entry, looked up): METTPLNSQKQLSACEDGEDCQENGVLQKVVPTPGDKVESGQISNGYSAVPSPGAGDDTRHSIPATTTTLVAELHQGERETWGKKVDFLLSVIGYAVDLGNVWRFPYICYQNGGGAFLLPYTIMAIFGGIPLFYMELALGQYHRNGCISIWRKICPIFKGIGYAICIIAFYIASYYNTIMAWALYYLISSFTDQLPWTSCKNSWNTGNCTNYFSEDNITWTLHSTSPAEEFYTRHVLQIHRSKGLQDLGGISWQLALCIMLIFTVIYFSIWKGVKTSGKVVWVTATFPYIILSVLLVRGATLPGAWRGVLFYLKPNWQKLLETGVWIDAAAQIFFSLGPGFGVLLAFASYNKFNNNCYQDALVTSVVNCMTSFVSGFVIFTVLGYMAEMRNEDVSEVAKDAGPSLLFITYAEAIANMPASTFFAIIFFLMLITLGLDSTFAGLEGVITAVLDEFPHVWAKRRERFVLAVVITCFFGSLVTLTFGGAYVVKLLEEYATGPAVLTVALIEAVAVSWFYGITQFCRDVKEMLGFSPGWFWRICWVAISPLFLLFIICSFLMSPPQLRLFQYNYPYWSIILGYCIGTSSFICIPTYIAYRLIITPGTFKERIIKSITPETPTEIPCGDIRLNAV

[6] = molecular target: D(1B) dopamine receptor (Homo sapiens, UniProt P21918); assay: Displacement of [3H]-SCH23390 from recombinant human D5 receptor transiently expressed in HEK cell membranes measured after 90 mins by microbeta scintillation counting method
[7] = molecular target: 5-hydroxytryptamine receptor 1B (Homo sapiens, UniProt P28222); assay: Displacement of [3H]-5-CT from recombinant human 5HT1B receptor stably expressed in HEK cell membranes at 10 uM measured after 90 mins by microbeta scintillation counting method relative to control; procedure, shortened: as §1
Chain of 5-hydroxytryptamine receptor 1B (P28222 whole entry): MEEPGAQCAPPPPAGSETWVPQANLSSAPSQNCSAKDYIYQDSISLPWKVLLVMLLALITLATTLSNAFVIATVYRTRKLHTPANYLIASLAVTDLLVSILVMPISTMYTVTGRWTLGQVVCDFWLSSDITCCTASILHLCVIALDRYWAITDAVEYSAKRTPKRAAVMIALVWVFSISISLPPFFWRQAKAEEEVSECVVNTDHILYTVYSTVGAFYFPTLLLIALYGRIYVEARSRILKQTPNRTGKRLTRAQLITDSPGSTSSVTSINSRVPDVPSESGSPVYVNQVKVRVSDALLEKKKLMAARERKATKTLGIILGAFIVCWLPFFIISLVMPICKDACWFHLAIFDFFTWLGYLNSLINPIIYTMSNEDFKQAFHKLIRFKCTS

[8] = molecular target: 5-hydroxytryptamine receptor 2A (Homo sapiens, UniProt P28223); assay: Displacement of [3H]-ketanserin from 5HT2A receptor (unknown origin) at 10 uM measured after 90 mins by microbeta scintillation counting method relative to control; procedure, shortened: as §1
Chain of 5-hydroxytryptamine receptor 2A (P28223 whole entry): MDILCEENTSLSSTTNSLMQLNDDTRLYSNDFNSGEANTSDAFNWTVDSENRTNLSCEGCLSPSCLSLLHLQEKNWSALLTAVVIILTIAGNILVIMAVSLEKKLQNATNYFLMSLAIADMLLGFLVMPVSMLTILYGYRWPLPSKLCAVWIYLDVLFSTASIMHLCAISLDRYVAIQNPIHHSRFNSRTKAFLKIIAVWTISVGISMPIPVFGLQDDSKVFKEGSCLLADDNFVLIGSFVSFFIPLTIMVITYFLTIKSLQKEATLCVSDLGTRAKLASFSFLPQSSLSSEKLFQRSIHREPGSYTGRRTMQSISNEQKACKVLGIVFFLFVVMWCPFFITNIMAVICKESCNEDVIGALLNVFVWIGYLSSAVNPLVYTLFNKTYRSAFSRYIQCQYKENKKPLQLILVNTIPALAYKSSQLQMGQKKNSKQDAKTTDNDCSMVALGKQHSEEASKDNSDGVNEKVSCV

[9] = molecular target: Histamine H3 receptor (Homo sapiens, UniProt Q9Y5N1); assay: Displacement of [3H]-alpha-methylhistamine from human histamine H3 receptor stably expressed in HEK Flp-In cells after 90 mins by microbeta scintillation counting method; type: cell-based
Chain of Histamine H3 receptor (Q9Y5N1 whole entry): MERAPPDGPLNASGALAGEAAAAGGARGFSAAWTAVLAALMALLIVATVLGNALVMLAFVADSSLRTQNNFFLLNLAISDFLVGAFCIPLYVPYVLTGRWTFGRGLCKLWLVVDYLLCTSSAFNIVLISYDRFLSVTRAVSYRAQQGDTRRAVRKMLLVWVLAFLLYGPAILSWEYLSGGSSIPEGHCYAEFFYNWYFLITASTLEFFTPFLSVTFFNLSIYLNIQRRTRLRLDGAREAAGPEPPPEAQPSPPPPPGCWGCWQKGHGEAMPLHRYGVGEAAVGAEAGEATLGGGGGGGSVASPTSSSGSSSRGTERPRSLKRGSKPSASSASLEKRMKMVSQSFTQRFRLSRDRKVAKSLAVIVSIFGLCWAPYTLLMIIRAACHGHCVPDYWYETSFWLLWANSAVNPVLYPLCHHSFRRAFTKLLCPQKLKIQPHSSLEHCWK

[10] = molecular target: Muscarinic acetylcholine receptor M3 (Homo sapiens, UniProt P20309); assay: Displacement of [3H]-QNB/[3H]-NMS from human muscarinic M3 receptor expressed in stable CHO cells after 90 mins by microbeta scintillation counting method; type: cell-based
Chain of Muscarinic acetylcholine receptor M3 (P20309 whole entry): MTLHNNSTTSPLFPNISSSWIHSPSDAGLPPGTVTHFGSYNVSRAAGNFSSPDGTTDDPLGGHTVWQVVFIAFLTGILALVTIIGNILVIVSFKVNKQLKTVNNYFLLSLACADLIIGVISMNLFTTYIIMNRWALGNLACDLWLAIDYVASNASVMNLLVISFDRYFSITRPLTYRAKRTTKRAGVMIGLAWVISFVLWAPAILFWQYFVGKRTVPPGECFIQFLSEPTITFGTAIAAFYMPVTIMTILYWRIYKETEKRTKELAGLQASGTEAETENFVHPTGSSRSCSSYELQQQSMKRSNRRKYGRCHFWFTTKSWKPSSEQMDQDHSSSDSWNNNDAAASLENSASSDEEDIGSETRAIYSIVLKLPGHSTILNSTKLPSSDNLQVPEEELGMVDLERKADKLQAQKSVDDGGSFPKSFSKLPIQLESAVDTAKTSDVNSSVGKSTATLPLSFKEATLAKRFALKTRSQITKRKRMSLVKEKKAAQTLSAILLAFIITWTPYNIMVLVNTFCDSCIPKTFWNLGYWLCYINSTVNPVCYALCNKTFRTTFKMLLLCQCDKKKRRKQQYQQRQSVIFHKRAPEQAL

[11] = molecular target: Alpha-2A adrenergic receptor (Homo sapiens, UniProt P08913); assay: Displacement of [3H]-rauwolscine from recombinant human alpha2A adrenergic receptor stably expressed in MDCK cells at 10 uM measured after 90 mins by microbeta scintillation counting method relative to control; type: cell-based; conditions: probe [3H]-rauwolscine
Chain of Alpha-2A adrenergic receptor (P08913 whole entry): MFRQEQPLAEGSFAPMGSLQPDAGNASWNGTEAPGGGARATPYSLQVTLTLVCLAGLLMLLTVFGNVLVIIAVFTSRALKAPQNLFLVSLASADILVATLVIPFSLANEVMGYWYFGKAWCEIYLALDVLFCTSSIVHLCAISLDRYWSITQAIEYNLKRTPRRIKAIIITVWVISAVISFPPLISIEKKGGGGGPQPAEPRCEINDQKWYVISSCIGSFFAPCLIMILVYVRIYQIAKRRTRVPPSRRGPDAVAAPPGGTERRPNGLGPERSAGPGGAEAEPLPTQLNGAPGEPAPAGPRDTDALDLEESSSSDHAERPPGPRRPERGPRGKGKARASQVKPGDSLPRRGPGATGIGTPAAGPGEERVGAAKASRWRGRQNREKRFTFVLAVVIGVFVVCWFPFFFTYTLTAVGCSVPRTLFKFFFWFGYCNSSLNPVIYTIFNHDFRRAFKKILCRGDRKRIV

[12] = molecular target: T1, Neuronal acetylcholine receptor; alpha3/beta4; assay: Displacement of [3H]-epibatidine from recombinant human alpha3beta4 nACHR stably expressed in HEK cells measured after 90 mins by microbeta scintillation counting method; type: cell-based
[13] = molecular target: T2, Sodium-dependent serotonin transporter; assay: Displacement of [3H]-citalopram from recombinant human SERT stably expressed in HEK cells measured after 90 mins by microbeta scintillation counting method; type: cell-based
Target sequence in this assay (P31645 whole entry): as the sequence (P31645 whole entry, looked up) above

Chain of D(4) dopamine receptor (P21917 whole entry): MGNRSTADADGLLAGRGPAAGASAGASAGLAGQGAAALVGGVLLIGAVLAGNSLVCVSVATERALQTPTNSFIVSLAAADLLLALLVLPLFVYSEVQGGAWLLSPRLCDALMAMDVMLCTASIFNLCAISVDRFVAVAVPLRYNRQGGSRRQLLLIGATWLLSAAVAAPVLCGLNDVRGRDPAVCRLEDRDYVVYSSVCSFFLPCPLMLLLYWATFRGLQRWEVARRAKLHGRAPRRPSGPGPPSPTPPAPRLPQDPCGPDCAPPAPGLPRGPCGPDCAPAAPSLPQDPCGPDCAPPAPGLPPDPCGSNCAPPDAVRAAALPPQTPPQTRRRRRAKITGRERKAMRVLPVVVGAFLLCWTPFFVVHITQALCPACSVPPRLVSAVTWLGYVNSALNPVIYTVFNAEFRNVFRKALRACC

Compound | EC50 [1] [nM] | Ki [2] [nM] | Ki [3] [nM] | inhibition [4] [%] | inhibition [5] [%] | Ki [6] [nM] | inhibition [7] [%] | inhibition [8] [%] | Ki [9] [nM] | Ki [10] [nM] | inhibition at […], 10 µM [11] [%] | Ki [12] [nM] | Ki [13] [nM]
COc1ccccc1N1CCN(CCCSc2nnc(-c3ccccc3)n2C)CC1 | 359 | 159 | 241 | < 50 | < 50 | 3020 |  |  |  |  |  |  | 
COc1ccccc1N1CCC2(CCN(CCCSc3nnc(-c4ccccc4)n3C)CC2)CC1 |  |  |  |  |  |  | < 50 | < 50 | 509 | 514 | < 50 | 8520 | 295
